The values that follow come from paper PMC7591420 (Targeted Oncology, 2020).

Molecules are shown by their SMILES. Read-outs that look alike come from different tables or passages of the source.

One series deals with patients. To be noted: cited from earlier work.
Series [1] deals with patients with advanced solid tumors. The format is in vivo, human. Conditions: all cohorts. The method, boiled down: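 Open-label, non-randomized multicenter escalation plus expansion, 28-day cycles. PI3K inhibitor 0.2–0.8 mg/kg IV over 1 h on days 1, 8, 15 or 1, 8, 15, 22 (max 65 mg); MEK inhibitor 30–50 mg BID orally, continuous from day 4 or 4 days on/3 off from day 6. DLTs assessed in cycle 1; adverse events graded by NCI CTCAE v4.0.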

The nature of series [2]: Plasma pharmacokinetics of copanlisib. Type of series: in vivo, human. Conditions: for Cmax / AUC(0-t): human, plasma, intravenous, cycle 1 day 1, copanlisib alone, geometric mean (% CV); for AUC(0-t): AUC(0–25).
For series [3], the system named is patients with solid tumors. To be noted: intravenous monotherapy; cited from earlier work.
The conditions of series [4]: copanlisib 0.4 mg/kg as monotherapy; cited from earlier work.
A short description of series [5]: Plasma pharmacokinetics of refametinib. To be noted: for AUC(0-t) / Cmax: human, plasma, oral, cycle 1 day 14, refametinib alone, geometric mean (% CV); for AUC(0-t): AUC(0–8). Type of series: in vivo, human.
Series [6] concerns patients with advanced cancer. To be noted: cited from earlier work.
The mark [7] stands for this setting: 0.4 mg/kg, cohort 2C: copanlisib 0.4 mg/kg weekly, refametinib 30 mg BID.
Setting [8] is: 0.4 mg/kg, expansion cohort: copanlisib 0.4 mg/kg weekly, refametinib 30 mg BID.
Where [9] appears, read: 30 mg, cohort 2C: copanlisib 0.4 mg/kg weekly, refametinib 30 mg BID.
[10] abbreviates: 30 mg, expansion cohort: copanlisib 0.4 mg/kg weekly, refametinib 30 mg BID.

As for `O=C(NOCCO)c1cc(CN2OCCCC2=O)c(F)c(F)c1Nc1ccc(I)cc1F` [RO4987655], the “incidence of ophthalmologic toxicities” value in the series on patients is 27%.

Broadly, the Cmax is the peak of the concentration-time curve. The AUC(0-t) is exposure summed from dosing to a finite time, without extrapolation to infinity. As for `COc1c(OCCCN2CCOCC2)ccc2c1N=C(NC(=O)c1cnc(N)nc1)N1CCN=C21` [copanlisib], the “Patients with dose modifications attributed to copanlisib-related TEAEs” value in series [1] (N = 64) came to 39.1%. The “Patients with TEAEs considered related to copanlisib” value in series [1] (N = 64, given with refametinib) is 93.8%. Also, the peak concentration (Cmax) was determined as 126 ng/mL in series [2] (0.2 mg/kg, cohort 1: copanlisib 0.2 mg/kg 3 weeks on/1 week off, refametinib 30 mg BID); 241 ng/mL in series [2] (setting [7]); 312 ng/mL in series [2] (setting [8]); 189 ng/mL in series [2] (cohort 2). The values for the AUC(0-t) in series [2] (setting [7]) and in series [2] (setting [8]) were 725 ng·h/mL and 890 ng·h/mL, respectively. For the same compound, the “median time of Cmax, range over cohorts” value in series [2] (single infusion 0.2–0.8 mg/kg, cycle 1, day 1) was 0.50 to 1.03 h. The “copanlisib Cmax and AUC(0–25), day 1 (alone) versus day 15 (with refametinib)” value in series [2] (within each cohort) is “comparable between day 1 and day 15”. Besides, the “maximum tolerated dose (MTD), single agent” value in series [3] is 0.8 mg/kg. Besides, the “activity of 0.4 mg/kg versus 0.8 mg/kg” value in series [4] is given as “less active than 0.8 mg/kg”.

Take `COc1cc(F)c(F)c(Nc2ccc(I)cc2F)c1NS(=O)(=O)C1(C[C@H](O)CO)CC1` [refametinib]: the “Patients with dose modifications attributed to refametinib-related TEAEs” value in series [1] (N = 64) is listed as 53.1%. Besides, the “Patients with TEAEs considered related to refametinib” value in series [1] (N = 64, given with copanlisib) came out at 95.3%. In addition, the AUC(0-t) in series [5] (30 mg, cohort 1: copanlisib 0.2 mg/kg 3 weeks on/1 week off, refametinib 30 mg BID) was 2510 ng·h/mL; in series [5] (30 mg, cohort 2B: copanlisib 0.6 mg/kg 3 weeks on/1 week off, refametinib 30 mg BID), 3750 ng·h/mL; in series [5] (setting [9]) it was 4770 ng·h/mL; in series [5] (30 mg, cohort 3A: copanlisib 0.8 mg/kg 3 weeks on/1 week off, refametinib 30 mg BID), 4530 ng·h/mL; in series [5] (setting [10]) it was 5310 ng·h/mL; in series [5] (cohort 2), 5110 ng·h/mL. For the same compound, the Cmax in series [5] (setting [9]) amounted to 873 ng/mL; in series [5] (setting [10]), 845 ng/mL; in series [5] (cohort 2), 943 ng/mL. The “median time of Cmax, range over cohorts” value in series [5] (multiple doses of refametinib 30 mg or 50 mg BID) lay within 1.50 to 4.00 h. Further, the “MTD, single agent” value in series [6] (oral, twice daily (BID), monotherapy) is reported as 50 mg. In addition, in series [6] (refametinib monotherapy), the partial response rate is recorded as 2%. The stable disease in series [6] (refametinib monotherapy) was 16%.

With `CC(=O)Nc1cccc(-n2c(=O)n(C3CC3)c(=O)c3c(Nc4ccc(I)cc4F)n(C)c(=O)c(C)c32)c1` [trametinib], the “incidence of ophthalmologic toxicities” value with patients (all-cause) was 19%.
